Consider 1 molecule from ChEMBL document CHEMBL4152204, “Discovery of N-hydroxy-3-alkoxybenzamides as direct acid sphingomyelinase inhibitors using a ligand-based pharmacophore model” (Eur J Med Chem, 2018).

By inhibition is commonly meant how much of the control response was suppressed. Broadly, the IC50 is the midpoint of a concentration-inhibition curve.

The test system of assay [1] is NIH3T3. The assay can be described thus: Inhibition of LPS-induced IL-8 production in mouse NIH/3T3 cells preincubated for 20 hrs followed by LPS-stimulation and measured after 6 hrs by ELISA. Type of assay: functional, cell-based. The procedure, abridged: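 NIH3T3 cells (DMEM, 10% FBS) seeded at 2*10⁵ per well overnight, inhibitor 20 h, then LPS to 50 ng/mL for a further 6 h; IL-6 or IL-8 measured by ELISA; compared with LPS-only and control groups.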
(In general: ELISA stands for enzyme-linked immunosorbent assay.)

Assay [2] deals with NIH3T3. The experiment in a line: Cytoprotective activity against UV-induced apoptosis in mouse NIH/3T3 cells assessed as necrotic cells at 10 uM preincubated for 20 hrs followed by UV irradiation for 5 mins and measured after 24 hrs by flow cytometric analysis (reference value: 1.5%). The format is functional.
Assay [3] relates to NIH3T3. The assay can be described thus: Cytoprotective activity against UV-induced apoptosis in mouse NIH/3T3 cells assessed as late apoptotic cells at 20 uM preincubated for 20 hrs followed by UV irradiation for 5 mins and measured after 24 hrs by flow cytometric analysis (reference value: 6.4%). Type of assay: functional.
The test system of assay [4] is NIH3T3. The experiment in a line: Cytoprotective activity against UV-induced apoptosis in mouse NIH/3T3 cells assessed as early apoptotic cells at 60 uM preincubated for 20 hrs followed by UV irradiation for 5 mins and measured after 24 hrs by flow cytometric analysis (reference value: 79.5%). Type of assay: functional. A general note: In flow cytometry, cells or beads pass a laser one at a time.

The subject of assay [5] is NIH3T3. The assay can be described thus: Cytoprotective activity against UV-induced apoptosis in mouse NIH/3T3 cells assessed as necrotic cells at 20 uM preincubated for 20 hrs followed by UV irradiation for 5 mins and measured after 24 hrs by flow cytometric analysis (reference value: 1.5%). The format is functional.
The target in assay [6] is T1, Sphingomyelin phosphodiesterase 2 (Homo sapiens) (UniProt O60906).
T1 sequence (whole entry): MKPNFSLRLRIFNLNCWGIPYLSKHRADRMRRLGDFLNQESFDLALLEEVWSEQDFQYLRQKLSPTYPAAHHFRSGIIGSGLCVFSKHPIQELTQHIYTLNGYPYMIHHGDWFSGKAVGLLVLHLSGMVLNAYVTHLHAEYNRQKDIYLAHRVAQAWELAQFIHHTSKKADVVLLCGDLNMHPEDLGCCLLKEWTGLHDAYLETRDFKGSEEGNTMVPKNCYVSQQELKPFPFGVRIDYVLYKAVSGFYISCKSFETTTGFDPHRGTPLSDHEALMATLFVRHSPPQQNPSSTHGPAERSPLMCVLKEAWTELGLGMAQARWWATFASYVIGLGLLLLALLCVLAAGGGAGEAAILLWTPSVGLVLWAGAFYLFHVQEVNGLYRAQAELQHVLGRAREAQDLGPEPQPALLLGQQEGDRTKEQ
The experiment in a line: Inhibition of neutral sphingomyelinase (unknown origin) assessed as reduction in NBD-ceramide release at 100 uM by TLC based fluorescence assay.

Assay [7] concerns the target T2, Sphingomyelin phosphodiesterase (Homo sapiens, UniProt P17405).
T2 sequence (P17405 whole entry): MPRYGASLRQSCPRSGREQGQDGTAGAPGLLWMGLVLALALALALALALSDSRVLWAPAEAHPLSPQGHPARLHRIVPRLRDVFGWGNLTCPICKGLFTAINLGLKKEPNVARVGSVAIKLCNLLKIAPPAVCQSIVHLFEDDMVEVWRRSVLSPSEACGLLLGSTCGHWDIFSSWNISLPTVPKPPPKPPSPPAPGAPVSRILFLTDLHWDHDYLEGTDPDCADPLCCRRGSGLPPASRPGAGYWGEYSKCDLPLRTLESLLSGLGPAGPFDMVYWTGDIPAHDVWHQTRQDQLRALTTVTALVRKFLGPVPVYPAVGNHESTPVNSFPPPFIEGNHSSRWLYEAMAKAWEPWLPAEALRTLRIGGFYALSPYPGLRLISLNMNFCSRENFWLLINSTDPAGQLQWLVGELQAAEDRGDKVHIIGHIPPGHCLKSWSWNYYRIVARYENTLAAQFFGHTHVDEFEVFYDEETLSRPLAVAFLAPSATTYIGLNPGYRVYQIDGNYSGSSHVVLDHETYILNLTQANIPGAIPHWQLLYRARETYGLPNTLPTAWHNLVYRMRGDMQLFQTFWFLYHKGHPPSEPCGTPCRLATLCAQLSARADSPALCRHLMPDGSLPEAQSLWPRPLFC
The assay can be described thus: Inhibition of acid sphingomyelinase in human HuH7 cell lysate using NBD-sphingomyelin as substrate after 30 mins by TLC based fluorescence assay.

Assay [8] relates to NIH3T3. The assay can be described thus: Cytoprotective activity against UV-induced apoptosis in mouse NIH/3T3 cells assessed as necrotic cells at 40 uM preincubated for 20 hrs followed by UV irradiation for 5 mins and measured after 24 hrs by flow cytometric analysis (reference value: 1.5%). The format is functional.
The target in assay [9] is T3, Sphingomyelin phosphodiesterase (Mus musculus) (UniProt Q04519).
T3 sequence (whole entry): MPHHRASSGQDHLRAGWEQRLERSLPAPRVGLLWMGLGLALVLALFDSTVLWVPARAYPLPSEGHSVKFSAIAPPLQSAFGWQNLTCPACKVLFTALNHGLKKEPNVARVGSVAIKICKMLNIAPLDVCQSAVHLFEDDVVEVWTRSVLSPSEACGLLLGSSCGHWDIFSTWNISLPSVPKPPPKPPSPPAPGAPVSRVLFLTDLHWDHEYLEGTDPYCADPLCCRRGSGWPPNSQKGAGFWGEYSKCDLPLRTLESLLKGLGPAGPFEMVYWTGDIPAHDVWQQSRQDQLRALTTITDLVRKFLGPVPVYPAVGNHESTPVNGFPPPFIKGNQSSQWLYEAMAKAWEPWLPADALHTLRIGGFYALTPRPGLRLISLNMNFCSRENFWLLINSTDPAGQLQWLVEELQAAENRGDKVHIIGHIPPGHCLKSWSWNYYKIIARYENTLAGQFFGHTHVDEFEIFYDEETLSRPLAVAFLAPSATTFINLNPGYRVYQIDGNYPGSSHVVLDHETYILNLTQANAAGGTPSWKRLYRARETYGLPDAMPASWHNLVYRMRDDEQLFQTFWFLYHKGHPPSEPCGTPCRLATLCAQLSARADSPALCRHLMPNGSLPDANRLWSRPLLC
The assay can be described thus: Inhibition of acid sphingomyelinase in mouse NIH/3T3 cells assessed as ceramide levels at 10 uM after 20 hrs by LC-MS/MS analysis relative to control. The format is cell-based. Put shortly:
(§1)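 NIH3T3 cells in DMEM with 10% FBS, 37 °C, 5% CO₂; at 90% confluence given fresh medium plus inhibitor (5, 10, 20 µM) for 20 h; total ceramides and sphingomyelin quantified by LC-MS-MS versus untreated control; mean ± SD of three independent experiments, Student's t-test.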

Assay [10] concerns the target T3, Sphingomyelin phosphodiesterase (Mus musculus). The experiment in a line: Inhibition of acid sphingomyelinase in mouse NIH/3T3 cells assessed as increase in […] level at 20 uM after 20 hrs by LC-MS/MS analysis relative to control. Type of assay: cell-based. Details: scale not given: the % may be the effect or the level left. Put shortly:
as §1

Assay [11] concerns NIH3T3. The experiment in a line: Cytoprotective activity against UV-induced apoptosis in mouse NIH/3T3 cells assessed as viable cells at 20 uM preincubated for 20 hrs followed by UV irradiation for 5 mins and measured after 24 hrs by flow cytometric analysis (reference value: 12.6%). The format is functional. Conditions: NIH3T3, light or radiation study, read-out: Activity.

Assay [12] has as its system NIH3T3. The experiment in a line: Cytoprotective activity against UV-induced apoptosis in mouse NIH/3T3 cells assessed as viable cells at 10 uM preincubated for 20 hrs followed by UV irradiation for 5 mins and measured after 24 hrs by flow cytometric analysis (reference value: 12.6%). Particulars: NIH3T3, light or radiation study, read-out: Activity. Type of assay: functional.

Calls of active or inactive are those of the source. The calls are words filed in the database; no cut-off is given here.

Regarding `CCCCCCCCCCOc1cc(C(=O)NO)ccc1OC`, the inhibition entry in assay [1] was “Dose-dependent effect”; in assay [9], 37%. Also, the Activity in assay [2] came out at 0%; in assay [3], 8.4%; in [4] it was 55.7%; in assay [5], 0.2%; in assay [8], 0.1%; in [10], 37.5%. Moreover, the inhibition entry in [6] was “inactive”. The molecule further came in with an IC50 in assay [7] of 480 nM. Also, in assay [11], the viability at 20 µM amounted to 54.7%. Further, the viability at 10 µM in assay [12] was found to be 46.9%.
